Only some compounds are listed: those with a hit (about 1.8% of all), similar ones and a draw of the others.
Autophagy mod = autophagy modulation, high-content screen | MEF GFP-LC3 puncta imaging; test concentration mostly 10 µM | calls only at 10 µM (by protocol) | 0.98% of 190,000 active | AID 463193;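 active means percentage of spot-positive cells more than 3 SD above its plate mean, without a fluorescence outlier flag or 80% toxicity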;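 further: spot-positive cell cutoff set from DMSO-treated cells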
Dynein transport = dynein cargo transport inhibition. z-score, hits read low. 0.47% of 220,000 active. 3617.4 mouse cells, GR-EGFP nuclear translocation imaging; test concentration mostly 20 µM; stimulated with dexamethasone, 1 µM; active compounds read low. AID 1381;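 active means plate z-score of nuclear minus cytoplasmic receptor signal below a set negative limit, without overly bright fluorescence or cell loss, cut at about -3.5 in these data, passing the limit was not always enough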;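 further: z-score of nuclear minus cytoplasmic ring GR-EGFP intensity difference per well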
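Also added: dexamethasone, 1.0 µM final. Medium: tet-free, stripped-serum medium. Detection: fixed, Hoechst-stained cells imaged at 10x for EGFP. Read-out: nuclear-to-cytoplasmic GR-EGFP distribution per well. Times: induction 48 h, compound 1 h, agonist 30 min.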
Furin inh = blocks human furin protease activity; purified furin, fluorogenic substrate cleavage; 0.061% of 220,000 active; P09958; inhibition, % at 20 µM or 30 µM; in the data active means inhibition above about 25%
Target sequence (P09958 108-714 limits assumed): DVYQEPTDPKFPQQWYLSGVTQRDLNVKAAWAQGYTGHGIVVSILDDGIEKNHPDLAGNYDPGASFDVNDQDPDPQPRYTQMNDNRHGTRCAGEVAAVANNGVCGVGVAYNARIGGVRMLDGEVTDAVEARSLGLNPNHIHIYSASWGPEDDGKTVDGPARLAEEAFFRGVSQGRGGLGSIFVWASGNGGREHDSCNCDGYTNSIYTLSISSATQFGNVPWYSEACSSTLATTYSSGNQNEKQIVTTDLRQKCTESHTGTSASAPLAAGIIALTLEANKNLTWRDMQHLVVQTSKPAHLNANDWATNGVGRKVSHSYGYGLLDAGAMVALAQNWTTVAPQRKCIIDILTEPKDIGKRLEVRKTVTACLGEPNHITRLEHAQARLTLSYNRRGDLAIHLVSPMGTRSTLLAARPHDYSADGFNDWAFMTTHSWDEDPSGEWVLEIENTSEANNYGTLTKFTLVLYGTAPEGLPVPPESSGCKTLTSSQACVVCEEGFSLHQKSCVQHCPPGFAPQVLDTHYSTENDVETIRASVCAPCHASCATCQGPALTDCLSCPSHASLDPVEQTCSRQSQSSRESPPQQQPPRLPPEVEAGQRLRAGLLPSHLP
zVAD death inh = blocks zVAD induced death of L929 cells. L929 zVAD necroptosis rescue, ATP luminescence, 24 h; with zVAD 60 µM. viability rescue, % at 10 µM. 0.38% of 220,000 active. AID 1377;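 active means activation, scaled between plate controls, above about 75%, limit read from the data; inactive means activation under that limit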;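 further: 0% = zVAD with DMSO and 100% = DMSO alone without zVAD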
TNF necrop inh = TNF-alpha cell death inhibition in Jurkat FADD-/- cells. Jurkat FADD-/- TNF necroptosis rescue, ATP luminescence, 24 h; 0 = TNF only, 100 = no-TNF cells. 0.068% of 220,000 active. activation (protection from cell death), % at 10 µM;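 active means activation, meaning protection from cell death, of at least 50% relative to plate controls; inactive means activation below 50%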;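 further: necroptosis triggered by 40 ng/mL TNF-alpha added together with compound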
HSV augment = increases HSV replication in cells; 0.005% of 220,000 active; HSV replication augmentation in cells, fold increase; AID 1956; maximum fold increase; in the data active means maximum fold increase above about 1.5; tested in PC3 cells
The depositor's hits bear a star; i = inactive; u = inconclusive; x = no result given; + = active, no number.

SMILES | Autophagy mod | Dynein transport | Furin inh | zVAD death inh | TNF necrop inh | HSV augment
O=C(Nc1ccc(Cc2ccncc2)cc1)c1ccc(Br)o1 | + | 0.029 | 7.7 | -0.3 | -1.5 | i
C=CCc1cccc(/C=N/NC(=O)C(C)Nc2ccc(C)cc2)c1O (stereo not given) | i | -0.315 | -20.1 | 12.8 | -6.2 | i
CCN(CC)S(=O)(=O)c1ccc(N2CCOCC2)c(NC(=O)c2ccc(NC(C)=O)cc2)c1 | x | -0.11 | -30.2 | -0.7 | 0.9 | i
COc1ccccc1-n1c(N)c(C(=O)NCC2CCCO2)c2nc3ccccc3nc21 (stereo not given) | i | -1.3 | -29.5 | 65.5 | 1.3 | i
Cc1cc(C)nc(SCc2ccc(C(=O)N/N=C/C3CCCCC3)cc2)n1 | + | 0.0759 | -24.3 | 1.3 | 3.3 | i
O=C1NC(=Nc2ccccc2)SC1Cc1cccc(Cl)c1Cl (stereo not given) | i | -0.461 | -12.9 | 0.8 | 79.1* | i
Cc1cccc(C)c1-n1c(C)cc(/C=N\Nc2ccc([N+](=O)[O-])cn2)c1C | + | 0.185 | -6.5 | 5.6 | 1.4 | u
CC(C)NC(=O)CN1CCN(C(=O)CCl)CC1 | i | -0.776 | -30.6 | 1.4 | 2.9 | i
CC(C)Cc1cc(C(=O)N2CCCC(CCC(=O)N(C)CCc3ccccn3)C2)no1 (stereo not given) | i | 0.186 | -21.8 | 1.0 | 0.0 | i
CN(C)S(=O)(=O)c1cccc(NC(=S)NCCCn2ccnc2)c1 | i | 0.309 | -25.5 | 1.8 | 0.0 | i
CCCCCCCCCCCCCCCC[n+]1cccc2ccccc21 | i | -5.22* | -6.9 | 12.0 | -16.5 | i
CCCC12CN3CCN(CC(C3)/C1=N\NC(=O)c1ccc(C(C)(C)C)cc1)C2 | i | 0.00126 | -23.7 | 1.5 | 0.8 | i
CCCOP(=O)(c1ccc(N(C)C)cc1)C(Nc1ccccc1)c1ccc(N(C)C)cc1 (stereo not given) | i | 0.217 | 28.0* | 0.7 | 0.9 | i
COc1ccc(/C=N/Nc2nc(Nc3ccccc3)nc(N3CCCC3)n2)cc1[N+](=O)[O-] | + | -0.0952 | -15.0 | 2.2 | -0.7 | i
Cc1nc(SCC(C)C)[nH]c(=O)c1Cc1ccccc1 | + | 0.479 | -11.9 | 3.0 | 1.4 | i
COc1cccc(/C(N)=N/OC(=O)Cc2ccccc2[N+](=O)[O-])c1 | i | 0.0722 | -24.8 | 0.5 | -1.3 | i
Cn1c(CO)cnc1-c1ccccc1 | x | -0.457 | -12.0 | 0.5 | 1.7 | i
N#C/C(=C\C=C\c1ccccc1)c1nc(-c2ccc(Cl)cc2)cs1 | x | -0.307 | -5.7 | 0.2 | 0.8 | i
Cc1ccc(C(=O)NC(=S)Nc2ccc(-c3ccc(CO)o3)cc2)cc1 | i | -0.142 | -20.6 | -0.8 | -0.1 | i
CCn1c(=O)cc(SCC(=O)NCCCN2CCN(c3ccccc3F)CC2)c2ccccc21 | + | 0.336 | 10.6 | 0.5 | -8.0 | i
Cc1ccc(C(=O)NC2CCCc3ccccc32)o1 (stereo not given) | i | -0.831 | 25.3* | 0.4 | -1.8 | i
CN=C(Cc1ccccc1)C1=C(O)CC(C)(C)CC1=O | i | -0.594 | -26.3 | 52.9 | 86.7* | i
O=C(N/N=C/c1ccc(-c2ccccc2C(=O)O)o1)c1cccs1 | i | -0.635 | 10.6 | 0.0 | 1.2 | i
COc1ccccc1N/C=C/c1onc(C)c1[N+](=O)[O-] | + | -0.0166 | -17.1 | -0.2 | -5.0 | x
COc1cc(-c2cc(C(=O)Nc3ccc(N4CCOCC4)cc3)c3ccccc3n2)cc(OC)c1OC | x | 0.012 | -8.7 | 1.8 | -12.5 | i
Cc1cc(C)c2c(=O)c(/C=C3\NC(=S)NC3=O)coc2c1 | x | 0.0986 | -25.0 | -0.7 | -2.2 | i
Cc1nc(Sc2nnnn2C)c2c3c(sc2n1)CCC3 | + | 0.415 | -20.8 | -0.8 | -13.1 | i
O=C(Nc1ccccc1)OCc1cnc(Cl)s1 | i | -0.225 | -13.0 | -0.2 | 13.9 | i
Cc1cc(S(=O)(=O)N2CCN(C(=O)CCC(=O)N3CCOCC3)CC2)ccc1Br | x | -0.786 | -29.8 | 0.6 | 0.7 | i
N#C/C(=C\C1=C(N2CCOCC2)C(=C/c2cccc([N+](=O)[O-])c2)/CC1)C(=O)Nc1ccccc1F | + | -0.907 | -29.1 | x | -4.8 | u

Screening results from PubChem.
